Published values of several laboratories.
CYP2C9: Cytochrome P450 2C9 (CYP2C9, Homo sapiens, UniProt P11712)
CDK9 with cyclin T1: Cyclin-dependent kinase 9, with cyclin T1 (CDK9, Homo sapiens, UniProt P50750)
CXCR4: C-X-C chemokine receptor type 4 (CXCR4, Homo sapiens, UniProt P61073)
MDH2: Malate dehydrogenase, mitochondrial (MDH2, Sus scrofa, UniProt P00346)
PLA2G5: Phospholipase A2 group V (PLA2G5, Homo sapiens, UniProt P39877)
NTRK3: NT-3 growth factor receptor (NTRK3, Homo sapiens, UniProt Q16288)
ACVR1: Activin receptor type-1 (ACVR1, Homo sapiens, UniProt Q04771)

CCOC(=O)C1CCN(C(=O)c2ccc(N(CC)Cc3cnc4nc(N)nc(N)c4n3)cc2)CC1  IC50 (CYP2C9; enzyme activity, inhibitor, luciferase): 8.51 µM
COc1c(C(=O)/C=C(\O)c2ccccc2)ccc2occc12  IC50 (CDK9 with cyclin T1; enzyme activity, inhibitor, ADP detection): > 100 µM
O=C(Nc1ccc2[nH]nc(-c3ccncc3)c2c1)[C@@H]1CCN(CC(=O)N2CCN(c3ccc(-c4ncccn4)cc3)CC2)C1  IC50 (Mitogen-activated protein kinase 3 (MAPK3, Homo sapiens, UniProt P27361); enzyme activity, inhibitor, radiometric): 0.0042 µM
Cc1cccc(C)c1NC(=O)c1nc(S(C)(=O)=O)ncc1N(Cc1ccccc1)Cc1ccco1  IC50 (CXCR4; β-arrestin recruitment, antagonist): 316 µM
COc1cc(/C=C/C(=O)c2ccc(NC(=O)c3ccccc3CN3C(=O)c4ccccc4C3=O)cc2)cc(OC)c1OC  IC50 (Tubulin beta-5 chain (TUBB, Homo sapiens, UniProt P07437); tubulin polymerisation, inhibitor, ELISA): 2.32 µM
Cc1ccc(S(=O)(=O)Nc2ccc(-c3nc4ccc(NS(=O)(=O)c5ccc(C)cc5)cc4[nH]3)cc2)cc1  IC50 (MDH2; enzyme activity, inhibitor): > 62.5 µM
CCN1CCN(Cc2ccc(NC(=O)c3ccc(C)c(NC(=O)c4cncc(I)c4)c3)cc2C(F)(F)F)CC1  IC50 (Ephrin type-A receptor 2 (EPHA2, Homo sapiens, UniProt P29317); enzyme activity, inhibitor, ADP detection): 0.578 µM
O=C(O)/C=C/c1ccc(O)cc1  IC50 (PLA2G5; enzyme activity, inhibitor, Ellman): 55.1 µM
COc1ccc(S(=O)(=O)Nc2ccc3oc(-c4ccc(NC(=O)c5cccc(C)c5[N+](=O)[O-])cc4)nc3c2)cc1  IC50 (MDH2; enzyme activity, inhibitor): > 62.5 µM
CC/C(=N\NC(=O)C(C)Nc1ccccc1)c1ccc(O)c(C)c1O (stereo not drawn)  IC50 (Serine/threonine-protein kinase Sgk2 (SGK2, Homo sapiens, UniProt Q9HBY8); enzyme activity, inhibitor): 0.0117 µM
O=c1cc(-c2ccc3c(c2)OCO3)oc2c1ccc1occc12  IC50 (CDK9 with cyclin T1; enzyme activity, inhibitor, ADP detection): 31.4 µM
O=S(=O)(Nc1ccc(-c2nc3cc(NS(=O)(=O)c4ccccc4Cl)ccc3o2)cc1)c1ccccc1Cl  IC50 (MDH2; enzyme activity, inhibitor): > 62.5 µM
c1ccc(-n2cc(CCN(Cc3nc(C4CC4)no3)Cc3nc(C4CC4)no3)cn2)cc1  IC50 (CXCR4; β-arrestin recruitment): 200 µM
Cc1cnc(-c2ccc(-c3ccc(NC(=O)Nc4c(F)cc(F)cc4F)cc3F)c3c2C(=O)NC3)[nH]1  IC50 (NTRK3; enzyme activity, inhibitor): 0.0007 µM
COc1c(Br)cccc1C(=O)Nc1ccc(Sc2nc3ccccc3s2)cc1  IC50 (MDH2; enzyme activity, inhibitor): > 62.5 µM
O=P([O-])(O)C(O)(C[n+]1cccc(-c2ccccc2)c1)P(=O)(O)O (stereo not drawn)  IC50 (Geranylgeranyl pyrophosphate synthase (GGPS1, Homo sapiens, UniProt O95749); enzyme activity, inhibitor): 15.8 µM
CC(C)(C)n1nc(-c2ccc3nc(OC4CC4)ccc3c2)c(C(N)=O)c1N  IC50 (ACVR1; cell-free assay): > 10 µM
O=S(=O)(Nc1ccc(-c2nc3cc(NS(=O)(=O)c4ccc(Cl)s4)ccc3o2)cc1)c1ccc(Cl)c(C(F)(F)F)c1  IC50 (MDH2; enzyme activity, inhibitor): > 62.5 µM
CCc1ccc(OCc2nnc(SCc3nc(C)no3)n2Cc2ccccc2)cc1  IC50 (CXCR4; β-arrestin recruitment): 50 µM
COc1ccc2c(Oc3ccc4c(C(=O)Nc5ccccc5N)cccc4c3)ccnc2c1  IC50 (Proto-oncogene tyrosine-protein kinase Src (SRC, Homo sapiens, UniProt P12931); enzyme activity, inhibitor): > 0.5 µM
CC(=O)c1ccc(N=Nc2c(C(=O)O)cc(O)c(O)c2O)cc1  IC50 (PLA2G5; enzyme activity, inhibitor, Ellman): 7.15 µM
Cc1ccc(CN(Cc2ccco2)c2cnc(S(C)(=O)=O)nc2C(=O)Nc2ccc(C)cc2)cc1  IC50 (CXCR4; β-arrestin recruitment, antagonist): 25 µM
O=S(=O)(Nc1ccc(-c2nc3cc(NS(=O)(=O)c4ccc(Br)cc4)ccc3o2)cc1)c1ccc(Br)cc1  IC50 (MDH2; enzyme activity, inhibitor): > 62.5 µM
CS(=O)(=O)c1ncc(N(Cc2ccccc2)Cc2ccco2)c(C(=O)Nc2ccccc2Cl)n1  IC50 (CXCR4; β-arrestin recruitment, antagonist): 40 µM
[Na+].[Na+].[Na+].[O]=[V]([O-])([O-])[O-]  IC50 (Tyrosine-protein phosphatase non-receptor type 6 (PTPN6, Homo sapiens, UniProt P29350); enzyme activity, inhibitor, absorbance): 4.4 µM
CC(=O)NS(=O)(=O)c1ccc(NC(=O)C=CC(=O)O)cc1  IC50 (Dipeptidyl peptidase 4 (DPP4, Homo sapiens, UniProt P27487); enzyme activity, inhibitor, fluorescence): 59.3 µM
OCc1cc(C(O)CNCCCCCCOCCCCc2ccccc2)ccc1O (stereo not drawn)  IC50 (CXCR4; calcium signal, antagonist): 38.3 µM
C=CC(=O)Nc1ccc(N2CCC[C@@H](Nc3ncc(Cl)c(-c4c[nH]c5ccccc45)n3)C2)cc1C  IC50 (CDK9 with cyclin T1; enzyme activity, inhibitor, FRET): 0.165 µM
Cc1ccc(S(=O)(=O)Nc2ccc(-c3nc4cc(NS(=O)(=O)c5ccc(C)cc5)ccc4o3)cc2)cc1  IC50 (MDH2; enzyme activity, inhibitor): > 62.5 µM
Nn1cnnc1O  IC50 (DNA dC->dU-editing enzyme APOBEC-3A (Homo sapiens, UniProt P31941); enzyme activity, inhibitor): > 100 µM
Nc1nc(N)c2nc(CNc3cccc4ccccc34)cnc2n1  IC50 (CYP2C9; enzyme activity, inhibitor, luciferase): 11 µM
CCS(=O)(=O)c1ncc(N(Cc2ccccc2)Cc2ccco2)c(C(=O)Nc2ccccc2F)n1  IC50 (CXCR4; β-arrestin recruitment, antagonist): 50 µM
CC(=O)c1cccc(N=Nc2c(C(=O)O)cc(O)c(O)c2O)c1  IC50 (PLA2G5; enzyme activity, inhibitor, Ellman): 8.47 µM
Cc1n[nH]c2nncnc12  IC50 (deoD (Escherichia coli, UniProt P0ABP8); enzyme activity, inhibitor; pH 7): ~700 µM
CC(C)(C)n1nc(-c2cnc3cc(OC4CC4)ccc3c2)c(C(N)=O)c1N  IC50 (ACVR1; cell-free assay): > 10 µM
Nc1ccc(S(=O)(=O)Nc2ccc(-c3nc4cc(NS(=O)(=O)c5ccc(N)cc5)ccc4o3)cc2)cc1  IC50 (MDH2; enzyme activity, inhibitor): > 62.5 µM
NCc1ccc(Nc2ncc(F)c(Nc3ccccc3)n2)cc1  IC50 (ACVR1; enzyme activity, inhibitor; lysate): > 10 µM
CCn1ncc2c1-c1cnc(N)c(c1)O[C@H](C)c1cc(F)ccc1-c1nn(C)nc1C2  IC50 (NTRK3; enzyme activity, inhibitor, radiometric): 0.154 µM
CC1=C(/C=C/C(C)=C/C=C/C(C)=C/C(=O)O)C(C)(C)CCC1  IC50 (Prothrombin (Rattus norvegicus, UniProt P18292); enzyme activity, inhibitor): 163 µM
CCN(CC)CCOc1ccc2c(c1)C(=O)c1cc(OCCN(CC)CC)ccc1-2  IC50 (Acetylcholinesterase (ACHE, Homo sapiens, UniProt P22303); enzyme activity, inhibitor): 0.0646 µM
CC(=O)c1cccc(/N=N/c2cc(/C=C/C(=O)O)ccc2O)c1  IC50 (PLA2G5; enzyme activity, inhibitor, Ellman): 43.9 µM
CNC(=O)c1cc2c(Oc3ccc(NC(=O)C4(C(=O)Nc5ccc(F)cc5)CC4)cc3)ccnc2cc1OC  IC50 (Tyrosine-protein kinase Mer (MERTK, Homo sapiens, UniProt Q12866); enzyme activity, inhibitor, TR-FRET): 0.003 µM
